# Measurements: ChEMBL document CHEMBL1140235, “Novel 4-(4-aryl)cyclohexyl-1-(2-pyridyl)piperazines as Delta(8)-Delta(7) sterol isomerase (emopamil binding protein) selective ligands with antiproliferative activity” (J Med Chem, 2008)
# How the values were obtained:
# [1] = target: Sigma non-opioid intracellular receptor 1 (Cavia porcellus, UniProt Q60492); test: Displacement of [3H](+)-pentazocine from sigma 1 receptor in guinea pig brain membrane without cerebellum; type: cell membranes
# Outline: (§1)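 Radioligand displacement run by previously published methods, EBP per Moebius and σ1/σ2 per Matsumoto. Tissues from male Dunkin guinea pigs and Wistar Hannover rats (250–300 g). IC50 from six to nine drug concentrations in two or three experiments, samples in duplicate.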
# [2] = target: D(2) dopamine receptor (Rattus norvegicus, UniProt P61169); test: Displacement of [3H]spiroperidol from dopamine D2 receptor in rat striatal membrane; type: cell membranes, Striatum
# [3] = system: PC-3; test: Cytotoxicity against human PC3 cells assessed as LDH release at 100 uM after 24 hrs relative to untreated control; type: functional
# Outline: (§2)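 PC-3 cells exposed to test compound for 24 h at 37 °C, 5% CO2. LDH release into the medium was measured fluorimetrically (ex 560/em 590 nm) after 10 min with substrate mix at room temperature, then stop solution. Total LDH taken from lysed untreated wells. % cytotoxicity = 100 × (treated medium LDH − background)/(total LDH − background).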
# [4] = Displacement of [3H]-DTG from sigma 2-type opioid receptor in rat liver membrane in presence of (+)-pentazocine; type: cell membranes; outline: as §1
# [5] = system: PC-3; test: Antiproliferative activity against human PC3 cells expressing EBP after 48 hrs by MTT assay; type: functional, cell-based
# Outline: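 MTT read-out at 48 h in PC-3 cells grown in RPMI 1640 with 10% FBS, 2 mM glutamine, penicillin/streptomycin, 37 °C, 5% CO2. 10 000 cells/well seeded day 1, drugs added day 2 over 1–100 µM (150 or 300 µM for some references). Solvent controls included. MTT 0.5 mg/mL for 3 h, formazan dissolved in DMSO, absorbance at 570 and 630 nm.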
# [6] = species: Cavia porcellus; test: Selectivity ratio of Ki for sigma 1 receptor in guinea pig brain membrane without cerebellum to Ki for EBP in guinea pig liver membrane; type: cell membranes
# [7] = target: T1, Adrenergic receptor alpha-1 (Rattus norvegicus, UniProt P15823+P23944+P43140); test: Displacement of [3H]prazosin from adrenergic alpha1 receptor in rat cortical membrane; type: cell membranes
# T1 sequence (P15823 whole entry): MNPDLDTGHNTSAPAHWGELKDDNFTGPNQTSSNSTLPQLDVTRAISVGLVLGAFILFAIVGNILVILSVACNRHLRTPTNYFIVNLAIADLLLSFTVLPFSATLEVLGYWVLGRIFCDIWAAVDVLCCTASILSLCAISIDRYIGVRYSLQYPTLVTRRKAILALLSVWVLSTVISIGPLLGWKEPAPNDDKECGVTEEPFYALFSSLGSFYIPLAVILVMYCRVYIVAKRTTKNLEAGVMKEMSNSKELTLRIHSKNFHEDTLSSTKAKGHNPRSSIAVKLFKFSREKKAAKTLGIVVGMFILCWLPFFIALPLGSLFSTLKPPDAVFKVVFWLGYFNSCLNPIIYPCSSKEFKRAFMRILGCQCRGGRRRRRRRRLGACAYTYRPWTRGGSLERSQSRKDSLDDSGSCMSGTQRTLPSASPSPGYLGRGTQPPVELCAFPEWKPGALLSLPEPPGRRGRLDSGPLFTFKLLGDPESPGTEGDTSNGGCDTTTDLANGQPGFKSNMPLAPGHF
# T1 sequence (P23944 whole entry): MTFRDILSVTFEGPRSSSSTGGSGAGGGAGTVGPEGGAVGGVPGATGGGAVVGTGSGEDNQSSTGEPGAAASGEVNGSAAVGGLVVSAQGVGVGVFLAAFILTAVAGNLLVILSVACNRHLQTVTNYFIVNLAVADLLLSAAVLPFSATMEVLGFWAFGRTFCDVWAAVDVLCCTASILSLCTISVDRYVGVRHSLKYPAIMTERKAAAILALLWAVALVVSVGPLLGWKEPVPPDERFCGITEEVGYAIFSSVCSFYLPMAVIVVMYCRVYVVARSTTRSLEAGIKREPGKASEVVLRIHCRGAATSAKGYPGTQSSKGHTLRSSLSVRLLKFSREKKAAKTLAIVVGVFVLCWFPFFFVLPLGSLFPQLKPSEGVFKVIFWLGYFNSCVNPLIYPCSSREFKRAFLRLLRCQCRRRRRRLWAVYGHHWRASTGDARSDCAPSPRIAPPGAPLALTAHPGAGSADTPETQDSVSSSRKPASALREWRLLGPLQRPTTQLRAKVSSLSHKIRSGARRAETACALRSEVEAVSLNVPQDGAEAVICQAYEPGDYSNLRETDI
# T1 sequence (P43140 whole entry): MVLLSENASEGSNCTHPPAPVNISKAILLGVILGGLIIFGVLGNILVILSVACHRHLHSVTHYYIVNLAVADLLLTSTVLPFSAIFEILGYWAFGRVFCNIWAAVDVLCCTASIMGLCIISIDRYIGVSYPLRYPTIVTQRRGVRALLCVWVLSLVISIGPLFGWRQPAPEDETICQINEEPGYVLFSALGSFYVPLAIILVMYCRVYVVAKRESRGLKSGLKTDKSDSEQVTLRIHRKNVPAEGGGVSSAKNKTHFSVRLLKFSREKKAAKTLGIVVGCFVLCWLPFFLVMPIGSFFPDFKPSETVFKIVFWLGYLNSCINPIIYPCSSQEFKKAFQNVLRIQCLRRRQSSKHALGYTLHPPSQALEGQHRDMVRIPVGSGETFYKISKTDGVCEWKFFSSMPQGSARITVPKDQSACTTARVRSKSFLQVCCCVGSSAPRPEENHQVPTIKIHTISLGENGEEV
# [8] = target: T2, 5-hydroxytryptamine receptor 1A (Rattus norvegicus, UniProt P19327); test: Displacement of [3H]8OH-DPAT from 5HT1A receptor in rat hippocampal membrane; type: cell membranes, Hippocampus
# T2 sequence (P19327 whole entry): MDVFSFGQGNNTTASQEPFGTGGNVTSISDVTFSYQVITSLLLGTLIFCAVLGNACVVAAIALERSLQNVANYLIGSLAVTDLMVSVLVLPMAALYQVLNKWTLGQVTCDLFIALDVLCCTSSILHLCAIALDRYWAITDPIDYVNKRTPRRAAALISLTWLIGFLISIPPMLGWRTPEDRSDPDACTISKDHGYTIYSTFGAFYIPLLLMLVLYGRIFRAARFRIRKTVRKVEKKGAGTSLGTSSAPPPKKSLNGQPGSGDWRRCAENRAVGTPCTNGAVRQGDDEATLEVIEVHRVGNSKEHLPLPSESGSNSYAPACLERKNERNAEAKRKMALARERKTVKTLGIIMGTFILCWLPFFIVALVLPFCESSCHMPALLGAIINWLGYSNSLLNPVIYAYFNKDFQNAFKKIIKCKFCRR
# [9] = target: T3, 3-beta-hydroxysteroid-Delta(8),Delta(7)-isomerase (Cavia porcellus, UniProt Q60490); test: Displacement of [3H](-)-(S)-emopamil from EBP in guinea pig liver membrane; type: cell membranes; outline: as §1
# T3 sequence (Q60490 whole entry): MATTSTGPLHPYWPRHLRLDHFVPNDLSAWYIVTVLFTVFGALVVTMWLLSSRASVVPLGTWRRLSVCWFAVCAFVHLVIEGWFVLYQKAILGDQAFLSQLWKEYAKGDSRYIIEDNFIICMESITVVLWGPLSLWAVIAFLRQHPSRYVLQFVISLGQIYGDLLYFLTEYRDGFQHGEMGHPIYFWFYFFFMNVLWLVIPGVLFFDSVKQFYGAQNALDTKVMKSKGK
# [10] = Selectivity ratio of Ki for sigma 2 receptor in rat liver membrane to Ki for EBP in guinea pig liver membrane; type: cell membranes
# [11] = system: PC-3; test: Antiproliferative activity against human PC3 cells expressing EBP at 100 uM after 48 hrs by MTT assay; type: functional; details: PC-3, 48 h
# Outline: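 PC-3 human prostate cancer cells grown in RPMI 1640 with 10% FBS, 2 mM glutamine and penicillin/streptomycin at 37 °C under 5% CO₂. Seeded at 10 000 cells/well, then dosed the next day with solvent (ethanol, DMSO) controls. Incubated 48 h. MTT 0.5 mg/mL added for 3 h at 37 °C, formazan dissolved in DMSO, absorbance read at 570 and 630 nm. Percent inhibition at 100 µM, n ≥ 2 separate experiments.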
# [12] = system: PC-3; test: Cytotoxicity against human PC3 cells assessed as LDH release after 24 hrs; type: functional, cell-based; details: PC-3, 24 h; outline: as §2
# Sigma non-opioid intracellular receptor 1, sequence (Q60492 whole entry): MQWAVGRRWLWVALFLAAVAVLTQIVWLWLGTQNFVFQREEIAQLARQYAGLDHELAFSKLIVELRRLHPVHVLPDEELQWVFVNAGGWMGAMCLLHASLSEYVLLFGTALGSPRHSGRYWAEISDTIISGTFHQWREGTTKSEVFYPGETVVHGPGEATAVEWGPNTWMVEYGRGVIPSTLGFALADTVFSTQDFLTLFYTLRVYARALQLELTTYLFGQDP
# D(2) dopamine receptor, sequence (P61169 whole entry): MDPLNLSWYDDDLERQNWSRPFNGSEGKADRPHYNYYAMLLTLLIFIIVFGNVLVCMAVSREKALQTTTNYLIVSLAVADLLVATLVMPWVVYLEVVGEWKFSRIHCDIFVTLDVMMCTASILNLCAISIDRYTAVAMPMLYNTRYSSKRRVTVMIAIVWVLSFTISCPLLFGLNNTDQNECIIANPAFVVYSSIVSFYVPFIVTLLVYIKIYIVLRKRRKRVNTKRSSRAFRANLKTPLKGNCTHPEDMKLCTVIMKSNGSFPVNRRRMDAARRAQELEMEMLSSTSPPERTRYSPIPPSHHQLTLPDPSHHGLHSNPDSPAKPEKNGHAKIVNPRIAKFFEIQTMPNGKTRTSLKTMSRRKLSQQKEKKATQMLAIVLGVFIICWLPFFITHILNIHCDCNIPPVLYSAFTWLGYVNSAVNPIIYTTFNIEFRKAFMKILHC
Compound,Ki [1] [nM],Ki [2] [nM],Ki [4] [nM],EC50 [5] [nM],Ratio Ki [6],Ki [7] [nM],Ki [8] [nM],Ki [9] [nM],Activity [3] [%],Ratio Ki [10],inhibition at 100 µM [11] [%],EC50 [12] [nM]
Cc1ccccc1NC(=N)Nc1ccccc1C,,,31.1,,,,,7660,<10,,27,
c1ccc(CCN2CCCCC2)cc1,309,,194,,0.5,,,595,<10,0.3,30,

# Continued, in another order:
Ki [1] [nM],Ki [2] [nM],Ki [4] [nM],EC50 [5] [nM],Ratio Ki [6],Ki [7] [nM],Ki [8] [nM],Ki [9] [nM],Compound,Activity [3] [%],Ratio Ki [10],inhibition at 100 µM [11] [%],EC50 [12] [nM]
369,2120,242,19300,45,712,480,8.15,COc1ccccc1[C@H]1CC[C@@H](N2CCN(c3ccccn3)CC2)CC1,<10,30,,
194,787,63.8,,4,786,94,32.8,COc1ccc([C@H]2CC[C@@H](N3CCN(c4ccccn4)CC3)CC2)cc1,<10,,,
,,0.34,37700,,,,8.38,COc1cccc2c1CCCC2CCCN1CCN(C2CCCCC2)CC1 (stereo not drawn),,,,64200
